Assay results reported in ChEMBL document CHEMBL1275367, “Diastereoselective synthesis of aryloxy phosphoramidate prodrugs of 3'-deoxy-2',3'-didehydrothymidine monophosphate” (J Med Chem, 2010).
pEC50: −log10 of the molar value.

What was measured:
[1] = Cytotoxicity against human CEM/0 cells; type: cell-based, CCRF-CEM
Procedure, shortened: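 Proliferation of CEM cells measured by Coulter particle counting across a range of compound concentrations. CC50 is the concentration inhibiting cell proliferation by 50%.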

[2] = test system: Human immunodeficiency virus 1; experiment: Antiviral activity against HIV1 3B infected in human CEM/0 cells assessed as inhibition of virus-induced cytopathicity after 4 to 5 days; type: functional, organism-based; details: Human immunodeficiency virus 1, 3B, CCRF-CEM
[3] = test system: Human immunodeficiency virus 2; experiment: Antiviral activity against HIV2 ROD infected in human CEM/0 cells assessed as inhibition of virus-induced cytopathicity after 4 to 5 days; type: functional, organism-based; details: Human immunodeficiency virus 2, ISOLATE ROD, CCRF-CEM
[4] = test system: Human immunodeficiency virus 2; experiment: Antiviral activity against HIV2 ROD infected in human CEM/TK- cells assessed as inhibition of virus-induced cytopathicity after 4 to 5 days; type: functional, organism-based; details: Human immunodeficiency virus 2, ISOLATE ROD
[5] = test system: Moloney murine sarcoma virus; experiment: Antiviral activity against murine sarcoma virus infected in murine C3H/3T3 cells assessed as inhibition of virus-induced cell transformation

Compound | CC50 [1] | pEC50 [2] | pEC50 [3] | pEC50 [4] | pEC50 [5]
COC(=O)[C@H](C)N[P@](=O)(OC[C@@H]1C=C[C@H](n2cc(C)c(=O)[nH]c2=O)O1)Oc1ccc(C)cc1 | 79 µM | 6.92 | 6.85 | 7.49 | 5.74
COC(=O)[C@H](C)N[P@@](=O)(OC[C@@H]1C=C[C@H](n2cc(C)c(=O)[nH]c2=O)O1)Oc1ccc(C)cc1 | > 250 µM | 6.09 | 6.34 | 5.68 | 5.74
COC(=O)[C@H](C)N[P@](=O)(OC[C@@H]1C=C[C@H](n2cc(C)c(=O)[nH]c2=O)O1)Oc1ccc(OC)cc1 | 77 µM | 6.82 | 6.85 | 7.32 | 5.70
COC(=O)[C@H](C)N[P@@](=O)(OC[C@@H]1C=C[C@H](n2cc(C)c(=O)[nH]c2=O)O1)Oc1ccc(OC)cc1 | 235 µM | 5.96 | 6.07 | 5.72 | 5.28
COC(=O)[C@H](C)N[P@](=O)(OC[C@@H]1C=C[C@H](n2cc(C)c(=O)[nH]c2=O)O1)Oc1ccccc1C | > 250 µM | 5.89 | 5.96 | 5.72 | 5.01
COC(=O)[C@H](C)N[P@@](=O)(OC[C@@H]1C=C[C@H](n2cc(C)c(=O)[nH]c2=O)O1)Oc1ccccc1C | > 250 µM | 5.89 | 5.89 | 5.54 | 5.40
COC(=O)[C@H](C)N[P@](=O)(OC[C@@H]1C=C[C@H](n2cc(C)c(=O)[nH]c2=O)O1)Oc1cccc2ccccc12 | 70 µM | 6.82 | 6.80 | 6.89 | 6.28
COC(=O)[C@H](C)N[P@@](=O)(OC[C@@H]1C=C[C@H](n2cc(C)c(=O)[nH]c2=O)O1)Oc1cccc2ccccc12 | 107 µM | 6.92 | 6.35 | 6.60 | 6.14
Cc1cn([C@H]2C=C[C@@H](CO)O2)c(=O)[nH]c1=O [STAVUDINE] | > 250 µM | 6.08 | 6.12 | 3.88 | 5.60
